Cneo AK release: Cryptococcus neoformans lysis via adenylate kinase release. C. neoformans lysis, adenylate kinase release luminescence, 4 h; normalised: neutral wells 0, clomiphene wells 100. lysis activity, % at 15 µM. actives 0.2% (n = 360,000). AID 651654;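 active = mean lysis activity across replicates of at least 80%, whatever share of replicates individually reach that level; inactive = mean lysis activity below 80%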
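Material: C. neoformans cells; Schedule: 4 h static compound exposure, 37 °C, read 1 h post-reagent; Measured by: adenylate kinase release luminescence; Read-out: signal increase indicating cell lysis; Controls: Clomiphene as positive lysis control.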
DENV2 CPE rescue: inhibitors of DENV2 cytopathic effect; DENV2-infected cells, cytopathic effect rescue, plate reader; CPE inhibition, % at 9.99 µM; actives 1.7% (n = 350,000); in the data active = CPE inhibition above about 20%, passing the limit was not always enough; tested in BHK-21 cells;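 also: 0% = median of neutral control wells and 100% = median of positive control wells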
miR122 inh: inhibitors of miR-122 in Huh7 cells; Huh7 miR-122 Renilla luciferase sensor, 48 h; neutral wells = 0, positive control = 100; activation (reporter increase), % at 12.5 µM; actives 0.3% (n = 340,000); AID 602342;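 active = mean replicate activation score at least 90 and every replicate individually at or above 90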;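 also: higher luciferase means less miR-122 activity so hits act as miR-122 inhibitors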
rRNA inh HTS: inhibits bacterial ribosomal RNA function over humanized ribosomes; actives 1.6% (n = 350,000); GFP signal change (wild-type ribosome), % (concentration not given with the values); E. coli WT GFP vs humanized-ribosome RFP mutants, fluorescence, 24 h; hits give low values; DMSO median 0, no signal -100; AID 720706;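 active = significant combined selectivity score with lowered wild-type GFP, culture density cut under 30%, mutant RFP and density less affected; inactive = any of these conditions unmet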
E-selectin induc: induces E-selectin expression in human endothelial cells; P16581; HUVEC E-selectin immunofluorescence imaging; normalized: neutral wells 0, TNF-alpha wells 100; activation, % at 7.58 µM; actives 0.37% (n = 260,000);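 active = mean E-selectin-positive cell signal at least 10% of the positive control, reached in at least 60% of replicates, without over 20% cell loss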
Target sequence (P16581 whole entry, looked up): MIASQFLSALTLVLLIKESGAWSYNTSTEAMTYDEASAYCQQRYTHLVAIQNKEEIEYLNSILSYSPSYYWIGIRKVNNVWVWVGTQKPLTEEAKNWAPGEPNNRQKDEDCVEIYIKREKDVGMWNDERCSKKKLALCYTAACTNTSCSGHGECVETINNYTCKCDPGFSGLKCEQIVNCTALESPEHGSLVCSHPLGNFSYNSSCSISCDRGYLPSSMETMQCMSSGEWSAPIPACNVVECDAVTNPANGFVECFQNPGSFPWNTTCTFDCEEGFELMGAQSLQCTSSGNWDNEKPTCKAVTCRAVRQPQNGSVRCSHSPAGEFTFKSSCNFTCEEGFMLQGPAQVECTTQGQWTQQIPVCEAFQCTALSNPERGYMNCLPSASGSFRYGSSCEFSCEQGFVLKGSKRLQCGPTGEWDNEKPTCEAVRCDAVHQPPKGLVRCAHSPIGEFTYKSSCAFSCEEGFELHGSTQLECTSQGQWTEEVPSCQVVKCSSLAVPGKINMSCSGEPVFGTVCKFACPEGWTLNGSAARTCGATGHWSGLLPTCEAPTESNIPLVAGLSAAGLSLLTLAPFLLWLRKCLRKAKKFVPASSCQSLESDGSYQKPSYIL
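material = human umbilical vein endothelial cells (HUVEC), E-selectin induction | quantity = 3,000 cells/well | medium = EGM-2 growth medium on 0.1% gelatin-coated wells | technique = immunofluorescence imaging | read-out basis = % PE-positive cells | control set = TNF-alpha positive control, DMSO neutral control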
Starred values were filed as active, the others as inactive; ? = inconclusive; · = no result given; ! = repeats disagree; [ ] = dose if it differs, or a comment. This is a sample that favours compounds with a hit; in the whole collection about 3.1% have one here.

SMILES | Cneo AK release | DENV2 CPE rescue | miR122 inh | rRNA inh HTS | E-selectin induc
Cc1ccc(-n2c(C(C)C)nc3oc4ccccc4c(=O)c3c2=O)cc1 | · | 3.2 | · | -31.8* | 3.0
CCCNC(=O)C[C@H]1CC[C@H]2[C@@H](COC[C@@H](O)CN2S(=O)(=O)c2ccc(Oc3ccccc3)cc2)O1 | 90.4* | -4.6 | -2.5[16.7 µM] | -1.7 | 0.1
C[C@@H]1CCCCO[C@H](CN(C)C(=O)Nc2ccc(C(F)(F)F)cc2)[C@H](C)CN([C@@H](C)CO)C(=O)c2cc(NS(=O)(=O)c3ccc(F)cc3)ccc2O1 | 3.6 | 98.0* | 1.2[16.7 µM] | 2.3 | ·
Cn1c(CCN2CCCC2)nc2cc(NC(=O)COc3ccc(Cl)cc3)ccc21 | -0.3 | -3.1 | -5.9 | -8.7 | 0.2
Cc1ccc(C(=O)/C=C/C(=O)c2ccc(C)cc2)cc1 | · | 0.9 | · | -23.9* | -3.3
CN1CCN(C(=O)c2ccc3c(c2)S(=O)(=O)c2ccccc2C3=O)CC1 | -1.2 | 63.1* | · | 1.2 | 0.0
Cc1ccc(NC(=O)COC(=O)CNC(=O)C2CCCCC2)cc1S(=O)(=O)N(C)C | -6.4 | -3.6 | 78.0 | 2.2 | -0.1
O=C(NCC1CCCCC1)[C@H]1[C@H](CO)[C@H]2Cn3c(cccc3=O)[C@@H]1N2CCc1ccccc1 | -3.4 | 109.2* | · | -4.8 | 0.1
CCN(Cc1ccccc1)c1ccccc1 | 0.6 | 37.4* | -2.1 | 4.1 | ·
Cn1cnc(S(=O)(=O)N2C[C@H](O)COC[C@@H]3O[C@@H](CC(=O)NC4CCCC4)CC[C@H]32)c1 | -0.9 | 58.8* | -1.1[16.7 µM] | 0.4 | 0.0
S=c1[nH]nc(-c2cc(-c3ccccc3)n[nH]2)n1/N=C/c1ccccc1 | -0.7 | -0.8 | 0.0 | -14.8* | 0.0
Cc1cc(NC(=O)CSCC(=O)Nc2nc3ccccc3s2)no1 | 1.0 | 44.9* | · | -15.0 | 0.8
COC(=O)c1ccc(COc2ccc(/C=N/NC(N)=S)cc2)o1 | -0.9 | -0.7 | 0.9 | -28.6* | ·
COc1ccc(S(=O)(=O)Nc2ccc3c(c2)CC(=O)N([C@H](C)CO)C[C@H](C)[C@@H](CN(C)Cc2ccc(C(=O)O)cc2)O3)cc1 | · | -0.3 | · | -0.6 | 0.3
Cc1ccc(NC(=O)C[C@H]2CC[C@H]3[C@@H](COc4ccc(NC(=O)C5CCCCC5)cc4C(=O)N3C)O2)cc1 | · | -13.8 | · | -0.5 | 0.2
O=C(Nc1cccnc1)c1ccc(Cl)c(S(=O)(=O)N2CCc3ccccc32)c1 | · | 2.5 | · | -25.6* | 1.5
O=C(O)CCN1C(=O)/C(=C\c2cccc(OCC(=O)Nc3ccc(Cl)cc3)c2)SC1=S | 9.7 | 0.0 | -1.9 | -29.6* | ·
O=C(NC(=S)Nc1cc(Cl)ccc1N1CCOCC1)c1ccccc1[N+](=O)[O-] | 339.9* | 0.3 | · | -6.2 | 0.6
C[C@@H]1CN([C@@H](C)CO)C(=O)c2cc(NS(=O)(=O)c3cn(C)cn3)ccc2O[C@H]1CN(C)C(=O)Nc1ccc2c(c1)OCO2 | -3.0 | 4.9 | 4.4[16.7 µM] | 2.5 | -1.9
C[C@@H]1CN([C@H](C)CO)C(=O)c2cc(NS(=O)(=O)c3ccc(Cl)cc3)ccc2O[C@@H](C)CCCCO[C@@H]1CN(C)C(=O)CCCN(C)C | -2.0 | 22.4* | -1.6[16.7 µM] | 0.5 | -0.3
O=C(C[C@@H]1C[C@H]2c3cc(NC(=O)Cc4ccncc4)ccc3O[C@H]2[C@@H](CO)O1)NCCN1CCCCC1 | 10.4 | 35.5* | -6.6[16.7 µM] | 9.0 | 0.4
CO[C@@H]1CN(C)C(=O)c2ccc(NC(=O)C3CC3)cc2OC[C@@H](C)N(Cc2ccc(F)cc2)C[C@H]1C | -0.6 | ? | 2.8[16.7 µM] | -3.6 | 0.0
C[C@@H]1CN([C@H](C)CO)C(=O)c2cccc(NC(=O)c3cnccn3)c2O[C@H]1CN(C)Cc1ccc(C(=O)Nc2ccccc2N)cc1 | · | 15.5 | · | -2.0 | 0.0
COc1ccc(OCC(O)CN(CC(O)COc2ccc(OC)cc2)c2cccc(O)c2)cc1 (centres undefined) | -1.4 | -1.0 | 8.7 | -30.1* | ·
O=C1N/C(=N/S(=O)(=O)Cc2ccccc2)S/C1=C/c1ccc2c(c1)OCO2 | 4.8 | -5.3 | 13.7 | -40.1* | ·
SMILES | Cneo AK release | DENV2 CPE rescue | miR122 inh | rRNA inh HTS | E-selectin induc
C[C@@H]1CN([C@H](C)CO)C(=O)c2cccc(NC(=O)Nc3ccc(C(F)(F)F)cc3)c2O[C@@H]1CN(C)C(=O)Nc1ccccc1 | -10.0 | 43.2* | -5.5[16.7 µM] | 1.5 | 0.4
Cc1noc(C)c1NC(=O)Nc1ccc2c(c1)C(=O)N([C@H](C)CO)C[C@H](C)[C@@H](CN(C)C)OCCCC[C@@H](C)O2 | · | · | 7.0[16.7 µM] | 1.8 | 0.1
CCC(=O)N1[C@@H](CO)[C@@H](c2ccc(-c3ccc(F)cc3)cc2)[C@@H]1CNC(C)=O | 0.5 | -16.9 | -7.1[16.7 µM] | -1.5 | -0.1
Cc1ccc(CNC(=O)COC(=O)Cn2nc(C)c([N+](=O)[O-])c2C)cc1 | -0.2 | 13.3 | -0.1 | 9.1 | ·
C[C@H]1CCCCO[C@@H](CN(C)C(=O)Nc2ccc(C(F)(F)F)cc2)[C@@H](C)CN([C@@H](C)CO)C(=O)c2cc(NS(=O)(=O)c3ccc(F)cc3)ccc2O1 | 8.9 | 76.2* | -0.1[16.7 µM] | 6.5 | ·
Cc1ccc(SCC(=O)OC(C)C(=O)NCc2ccccc2)cc1 (centres undefined) | 0.6 | 64.4* | · | -10.9 | 1.6
Cc1csc(N/N=C/c2ccccn2)n1 | · | -1.4 | -15.0 | -31.6* | -1.7
COc1ccc(C)cc1S(=O)(=O)n1cnc(C)c1 | 2.2 | -3.3 | -1.1 | 7.3 | ·
CN(C)CC(=O)N1[C@H](C#N)[C@H](c2ccc(-c3cccc(C(=O)N(C)C)c3)cc2)[C@@H]1CO | -1.9 | ? | · | 0.1 | -0.1
O=C(C1CCCCC1)N1CC2(C1)[C@H](c1ccccc1)[C@H](CO)N2C(=O)NC1CCCC1 | · | 0.3 | · | -2.3 | 0.0
O=C(CCN1C(=O)/C(=C/c2ccc3c(c2)OCO3)SC1=S)NNC(=O)c1cccnc1 | · | 46.7* | · | 16.3 | ·
C=CCN1C(=O)[C@]2(O[C@H](CCO)[C@@H]([Si](C)(C)c3ccc(OC)cc3)[C@@H]2C)c2cc(NC(=O)[C@H](C)O)ccc21 | 2.6 | 42.4* | · | · | ·
Cc1ccccc1C1c2[nH]c3ccccc3c2C[C@H]2C(=O)N(C3CC3)CC(=O)N12 (some centres undefined) | -2.6 | 4.5 | 25.5 | -5.3 | 54.8*
CCCCn1c(N)c(S(=O)(=O)c2ccc(C)cc2)c2nc3ccccc3nc21 | 5.6 | -3.8 | 24.8 | -7.0 | -0.7
CO[C@@H]1CN(C)C(=O)c2ccc(NC(=O)C3CC3)cc2OC[C@H](C)N(C(=O)c2ccncc2)C[C@H]1C | 80.7* | -8.5 | · | 2.7 | -0.1
CNC[C@H]1Oc2cc(C#CC3(O)CCCC3)ccc2S(=O)(=O)N([C@H](C)CO)C[C@H]1C | 1.7 | 1.8 | 50.2[16.7 µM] | 3.2 | 0.1
C[C@@H]1CCCCO[C@H](CN(C)Cc2ccncc2)[C@H](C)CN([C@@H](C)CO)C(=O)c2cc(NS(=O)(=O)c3ccccc3)ccc2O1 | -1.5 | 33.2* | 0.7[16.7 µM] | -3.9 | ·

High-throughput results from PubChem.
